Our source for the IC50 and Activity values is ChEMBL document CHEMBL3352187, “Design, synthesis and molecular docking study of novel quinoxalin-2(1H)-ones as anti-tumor active agents with inhibition of tyrosine kinase receptor and studying their cyclooxygenase-2 activity” (Eur J Med Chem, 2014).

Assay [1] concerns MCF7. Nature of the assay: Cytotoxicity against human MCF7 cells after 48 hrs by sulforhodamine B assay. Type of assay: functional, cell-based. The following applies: MCF7, 48 h. An outline of the steps:
(§1)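 Cells seeded at 10^4 per well, left 24 h to attach, then exposed to 0, 12.5, 25, 50 […] as printed, triplicate wells per dose, 48 h at 37 °C, 5% CO2. Fixed, stained with sulforhodamine B, excess dye removed with acetic acid, bound dye taken up in Tris EDTA and read on an ELISA reader. IC50 from survival curve of surviving fraction against concentration.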

Assay [2] has as its target T1, Prostaglandin G/H synthase 1 (Ovis aries, UniProt P05979).
T1 sequence (P05979 whole entry): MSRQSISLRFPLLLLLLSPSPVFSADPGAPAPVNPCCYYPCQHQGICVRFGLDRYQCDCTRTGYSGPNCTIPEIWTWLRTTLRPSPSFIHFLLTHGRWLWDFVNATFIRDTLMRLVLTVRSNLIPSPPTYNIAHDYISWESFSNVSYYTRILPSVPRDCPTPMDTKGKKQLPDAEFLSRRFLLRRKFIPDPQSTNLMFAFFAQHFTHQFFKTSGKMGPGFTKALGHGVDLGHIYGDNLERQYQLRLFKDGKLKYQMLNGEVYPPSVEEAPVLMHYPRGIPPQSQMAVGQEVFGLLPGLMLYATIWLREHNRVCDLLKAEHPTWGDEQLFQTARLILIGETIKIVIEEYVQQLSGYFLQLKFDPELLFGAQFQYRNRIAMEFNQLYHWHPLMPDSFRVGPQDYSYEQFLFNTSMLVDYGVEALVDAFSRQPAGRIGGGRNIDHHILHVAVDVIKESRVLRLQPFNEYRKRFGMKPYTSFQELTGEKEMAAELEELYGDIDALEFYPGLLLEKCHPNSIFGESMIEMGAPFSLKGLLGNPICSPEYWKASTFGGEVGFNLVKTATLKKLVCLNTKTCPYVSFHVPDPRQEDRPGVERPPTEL
Kind of assay: Inhibition of ovine COX1 assessed as reduction in PGH2 production using arachidonic acid substrate by enzyme immunoassay. An outline of the steps:
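Ovine COX-1 with heme in 0.1 M Tris-HCl pH 8.0 containing 5 mM EDTA and 2 mM phenol. Test compound given at […] final, from DMSO stock. Preincubated 5 min at 37 °C, then arachidonic acid added; stopped with 1 M HCl after 2 min. PGH2 reduced to PGF2a by stannous chloride, measured by competitive EIA at 410 nm. IC50 from concentration-inhibition curve, duplicate determinations.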

The test system of assay [3] is HepG2. Nature of the assay: Cytotoxicity against human HepG2 cells after 48 hrs by sulforhodamine B assay. Format: functional, cell-based. The following applies: HepG2, 48 h. An outline of the steps: as §1
Assay [4] relates to MCF7. Kind of assay: Inhibition of protein tyrosine kinase in human MCF7 cells assessed as change in TRK level at cytotoxic IC50 level incubated for 24 hrs by ELISA method. Type of assay: cell-based. Set-up: scale not given: the % may be the effect or the level left. An outline of the steps:
(§2)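 Cells kept in DMEM with 10% heat-inactivated fetal calf serum plus penicillin/streptomycin at 37 °C, 5% CO2. […] Cells homogenized in saline. TRK measured by double-antibody sandwich ELISA, OD 450 nm, read against a standard curve in triplicate. Percent inhibition relative to DMSO-treated control cells.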

Assay [5] deals with HepG2. Kind of assay: Inhibition of protein tyrosine kinase in human HepG2 cells assessed as change in TRK level at cytotoxic IC50 level incubated for 24 hrs by ELISA method. Type of assay: cell-based. Set-up: scale not given: the % may be the effect or the level left. An outline of the steps:
as §2

In the case of `Cc1nn(-c2ccccc2)c(N2CCCCC2)c1/C=N/Nc1nc2ccccc2nc1O`, the values for the IC50 (in the assay with MCF7 [1]; in assay [2]; with HepG2 [3]) were 12.8 µM, > 50 µM and 18.1 µM, respectively. Further, the Activity with MCF7 [4] was 74%; in the assay with HepG2 [5], 75%.
Taken in the same sequence, the figures for `Cc1nn(-c2ccccc2)c(N2CCN(C)CC2)c1/C=N/Nc1nc2ccccc2nc1O` were 10 µM, > 50 µM, 11.4 µM, 83% and 83%.
Consider `Cc1nn(-c2ccccc2)c(OC2CCCC2)c1/C=N/Nc1nc2ccccc2nc1O`, for which the IC50 in the assay on MCF7 [1] is 31.5 µM; in assay [2] it was > 50 µM; with HepG2 [3] it was 36.5 µM. Further, the Activity in the assay with MCF7 [4] turned out to be 16.5%; with HepG2 [5] it was 40%.
As for `Cc1nn(-c2ccccc2)c(N(C)C)c1/C=N/Nc1nc2ccccc2nc1O`, the IC50 in the assay with MCF7 [1] is 18 µM; in assay [2], > 50 µM; with HepG2 [3] it was 31.5 µM. The Activity is 62% in the assay on MCF7 [4] and 73% with HepG2 [5].
Take `Cc1nn(-c2ccc([N+](=O)[O-])cc2)c(Cl)c1/C=N/Nc1nc2ccccc2[nH]c1=O`: the figures for the IC50 with MCF7 [1] and with HepG2 [3] were 20.7 µM and 34.2 µM, respectively. Also, the results for the Activity in the assay on MCF7 [4] and in the assay on HepG2 [5] were 40% and 39%, respectively.
`Cc1nn(-c2ccccc2)c(Cl)c1/C=N/Nc1nc2ccccc2[nH]c1=O`: the IC50 in the assay with MCF7 [1] was 25.2 µM; in assay [2], > 50 µM; in the assay with HepG2 [3], 19.6 µM. The figures for the Activity in the assay with MCF7 [4] and with HepG2 [5] were 34% and 79%, respectively.
Take `Cc1nn(-c2ccccc2)c(N2CCOCC2)c1/C=N/Nc1nc2ccccc2nc1O`: the IC50 in the assay on MCF7 [1] was 9.28 µM; in assay [2], > 50 µM; with HepG2 [3], 11 µM. For the same molecule, the Activity with MCF7 [4] is 85%; in the assay with HepG2 [5], 84%.
Take `Cc1nn(-c2ccccc2)c(N2CCN(S(=O)(=O)c3ccccc3)CC2)c1/C=N/Nc1nc2ccccc2nc1O`: the IC50 in the assay on MCF7 [1] stood at 26.2 µM; in the assay with HepG2 [3] it was 28.1 µM. For the same molecule, the Activity in the assay with MCF7 [4] worked out at 12%; with HepG2 [5], 19%.
`Cc1nn(-c2ccccc2)c(N2CCN(S(=O)(=O)c3ccccc3[N+](=O)[O-])CC2)c1/C=N/Nc1nc2ccccc2nc1O`: the figures for the IC50 with MCF7 [1] and with HepG2 [3] were 14.3 µM and 32.2 µM, respectively. Besides, the Activity in the assay with MCF7 [4] came out at 37%; with HepG2 [5], 13%.
Regarding `Cc1nn(-c2ccccc2)c(SCCO)c1/C=N/Nc1nc2ccccc2nc1O`, the IC50 with MCF7 [1] worked out at 11.3 µM; in the assay on HepG2 [3], 23.4 µM. Moreover, the Activity worked out at 82% in the assay with MCF7 [4] and 78% in the assay on HepG2 [5].
Consider `Cc1nn(-c2ccccc2)c(SCC(=O)O)c1/C=N/Nc1nc2ccccc2nc1O`, for which the IC50 came out at 33.6 µM in the assay on MCF7 [1] and 40.6 µM with HepG2 [3]. Further, the Activity in the assay on MCF7 [4] came out at 4%; in the assay on HepG2 [5], 22%.
Consider `CC(=O)N1CCN(c2c(/C=N/Nc3nc4ccccc4nc3O)c(C)nn2-c2ccccc2)CC1`, for which the IC50 in the assay on MCF7 [1] is 18 µM; in assay [2], > 50 µM; in the assay with HepG2 [3], 11 µM. Also, the Activity in the assay on HepG2 [5] turned out to be 80%.
In the case of `Cc1nn(-c2ccccc2)c(N2CCNCC2)c1/C=N/Nc1nc2ccccc2nc1O`, the values for the IC50 (in the assay with MCF7 [1]; in assay [2]; in the assay on HepG2 [3]) were 16.3 µM, > 50 µM and 38.1 µM, respectively. Besides, the Activity in the assay with MCF7 [4] turned out to be 66%; with HepG2 [5], 20%.
